Screening data deposited in PubChem by The Scripps Research Institute Molecular Screening Center.
Most compounds without a hit are left out; they make up all but 4.6% or so of the library.
TAAR1 agonist – human TAAR1 agonists, primary screen, Fluo-8 calcium fluorescence, CHO RD-HGA16 cells | Trace amine-associated receptor 1 (Homo sapiens), Q96RJ0 | vehicle wells 0%, saturating PEA agonist 100% | activation, % at 3 µM | 360,000 compounds, 0.99% hits | AID 624467, 2012;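 active = activation above the mean activation of all test compounds in the run plus 3 SD, cut at about 38% in these data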
Target sequence (Q96RJ0 whole entry, looked up): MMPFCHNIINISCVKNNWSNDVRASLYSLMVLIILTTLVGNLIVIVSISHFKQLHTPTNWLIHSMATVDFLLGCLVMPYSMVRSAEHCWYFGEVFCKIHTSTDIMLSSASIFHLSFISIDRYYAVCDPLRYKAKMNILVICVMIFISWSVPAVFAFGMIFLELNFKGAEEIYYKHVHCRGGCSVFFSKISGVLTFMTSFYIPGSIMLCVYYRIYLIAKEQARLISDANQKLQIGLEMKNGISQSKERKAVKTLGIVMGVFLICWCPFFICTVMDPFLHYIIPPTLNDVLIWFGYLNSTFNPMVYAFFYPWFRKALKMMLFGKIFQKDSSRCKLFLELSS
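test system = CHO RD-HGA16 cells carrying human TAAR1 plus Gα16 | schedule = 17-24 h seeding, 75 min 37 °C dye, 30 min RT | compound dosing = 3 µM single concentration | control set = DMSO and PEA EC100 | replicates = n 1 | signal = Fluo-8 fluorescence, 5 s baseline then 140 s kinetic read | measure = percent activation vs PEA EC100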
GPR7 antag – GPR7 receptor antagonists, primary screen, cell-based, fluorescence, single concentration. Neuropeptides B/W receptor type 1 (Homo sapiens), P48145. GPR7-expressing cells, fluorescence antagonist assay. inhibition, % at 4.4 µM. 290,000 compounds, 1.1% hits; in the data active = inhibition above about 16%, passing the limit was not always enough;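 also: cells stimulated with the agonist NPW; 0% = agonist with vehicle and 100% = vehicle without agonist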
Target sequence (P48145 whole entry, looked up): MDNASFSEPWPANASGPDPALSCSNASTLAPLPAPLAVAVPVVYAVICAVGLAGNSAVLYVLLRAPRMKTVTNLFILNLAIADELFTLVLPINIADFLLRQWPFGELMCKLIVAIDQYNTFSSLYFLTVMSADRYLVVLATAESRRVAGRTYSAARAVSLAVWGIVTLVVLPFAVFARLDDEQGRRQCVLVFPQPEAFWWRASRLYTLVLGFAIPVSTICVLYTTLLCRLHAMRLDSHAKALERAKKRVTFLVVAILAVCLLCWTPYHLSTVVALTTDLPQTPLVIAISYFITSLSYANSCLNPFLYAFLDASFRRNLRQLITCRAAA
OX1R antag-1 – OX1R (HCRTR1) antagonists, primary screen, fluorescence, CHO/OX1R cells, Fluo-8 calcium, orexin A. inhibition, % at 5 µM. Fluo-8 calcium fluorescence. Orexin/Hypocretin receptor type 1 (Homo sapiens), O43613. AID 434989, 2010. 330,000 compounds, 0.43% hits;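 active = inhibition above its plate's threshold, mean inhibition of all tested compounds on the plate plus 3 SD, cut at about 37% in these data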;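 also: 0% = orexin A challenge wells and 100% = SB-334867-A antagonist wells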
CHO parental Ca – ATP-evoked calcium signal inhibitors, parental CHO, primary screen, counter-screen for OX1R antagonist project, cell-based, fluorescence, Fluo-8 calcium dye; parental CHO-K1, ATP-induced calcium, Fluo-8 fluorescence; inhibition, % at 5.6 µM; 330,000 compounds, 0.63% hits;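 active = inhibition above that plate's mean sample inhibition plus 3 SD, cut at about 26% in these data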;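 also: 0% = ATP-challenged DMSO wells and 100% = DMSO wells without ATP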
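Material: parental CHO cells / Compound: single nominal dose of 5.6 µM per compound / Signal: Fluo-8 fluorescence / Replicates: singlicate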
OX1R antag-2 – antagonists of human orexin 1 receptor (OX1R) | inhibition, % at 6.6 µM | AID 485270, 2010 | 330,000 compounds, 1.8% hits | OX1R-expressing cells, FRET antagonist read-out | Orexin/Hypocretin receptor type 1 (Homo sapiens), O43613; in the data active = inhibition mostly above about 38%, no sharp cut-off; inactive = mostly below about 40%;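 also: 0% = agonist challenge alone and 100% = reference antagonist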
TAAR1 antagonist – human TAAR1 antagonists, primary screen, Fluo-8 calcium fluorescence, CHO RD-HGA16 cells. Trace amine-associated receptor 1 (Homo sapiens), Q96RJ0. antagonist. inhibition, % at 3 µM. 360,000 compounds, 1.5% hits;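 active = inhibition above a per-plate cutoff, the mean inhibition of test compounds on that plate plus 3 SD, cut at about 49% in these data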;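 also: 0% = DMSO plus EC80 beta-PEA response and 100% = DMSO alone without agonist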
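Test system – hTAAR1-expressing CHO RD-HGA16 cells, Gα16-coupled · Reagent – β-PEA at EC80 concentration, post-compound challenge · Compound dosing – 3 µM, single point · Timing – 140 s kinetic read after compound, 140 s after agonist · Detection – Fluo-8 intracellular calcium dye fluorescence, real-time kinetic reads · Control set – DMSO and EC80 PEA controls · Repeats – n of 1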
The depositor's hits bear a star; · = not tested or not shown.

SMILES | TAAR1 agonist | GPR7 antag | OX1R antag-1 | CHO parental Ca | OX1R antag-2 | TAAR1 antagonist
Cc1[nH]c2ccccc2c1CC(=O)Nc1ccc(N(C)c2cccnc2)c(-c2ccc(F)c(F)c2)c1 | 4 | · | · | · | · | -2
COc1ccc(OC)c(NS(=O)(=O)c2ccc(Cl)s2)c1 | 3 | 6 | -7 | -3 | 7 | 2
CN(C)c1nc(N)nc(CSc2ncc(Cl)cc2Cl)n1 | 1 | -10 | 6 | -23 | 38* | 11
Cc1ccc(NC(=O)c2cc3c(s2)CCCC3)cc1S(=O)(=O)Nc1ccccc1Cl | 1 | -11 | 6 | -1 | 70* | 24
COc1ccc(C2/C=C\CN(C(=O)Nc3ccc(C(F)(F)F)cc3)CC(=O)N2Cc2ccc(F)cc2)cc1 (stereo not given) | · | · | 9 | 60* | 33 | ·
Cc1cc([N+](=O)[O-])ccc1NC(=O)Nc1ccccc1F | 7 | -11 | -8 | -5 | 5 | 13
O=[N+]([O-])c1cc(/C=N\O)ccc1Oc1ccc(F)cc1 | -3 | 16* | -2 | -2 | 14 | 19
COC(=O)C1=C(C)N(Cc2ccccc2C(F)(F)F)C(=NCC2CC2)NC1c1ccc(C(F)(F)F)cc1 (stereo not given) | 12 | · | · | · | · | 18
CCC1Oc2ccc(C)cc2N(CC(=O)NCCc2ccc(OC)c(OC)c2)C1=O (stereo not given) | 3 | -3 | -33 | -12 | 62* | 11
CCCC(=O)OCC(=O)Nc1ccc(N=Nc2ccccc2)cc1 | 0 | 4 | 0 | 3 | 11 | 11
Cc1ccc2c(c1)N(C(=O)CCC(=O)NC1CCC(C)CC1)CCO2 (stereo not given) | -2 | -7 | -22 | -8 | 43* | 37
Cn1c(SCc2cccc([N+](=O)[O-])c2)nc2ccccc2c1=O | 3 | · | 68* | 36* | 54* | 24
CCc1c(-c2ccc(Br)cc2)ncn1Cc1cccc(-c2ccccc2)c1 | 1 | · | · | · | · | 7
CN1C(=O)[C@@]2(O[C@H]3[C@H]4C=C[C@@H]([C@H]5C(=O)N(Cc6ccccc6)C(=O)[C@@H]45)N3C3=C2C(=O)CC3)c2ccccc21 | 13 | · | · | · | · | -23
COCc1[nH]nc2c1C(c1ccc(Br)cc1)N(Cc1ccccc1)C2=O (stereo not given) | -2 | · | · | · | · | -22
COc1ccc(CNC(=O)CN(C)S(=O)(=O)c2ccc(Cl)cc2)cc1 | 5 | -6 | -7 | -13 | 25 | -10
Cc1ccc(/C=C/c2nnc(-c3cccs3)o2)cc1 | -4 | 2 | -10 | -28 | 42* | -31
CCOC(=O)C1(C)CCN1C(=O)c1ccc(C)cc1 (stereo not given) | -2 | · | · | · | · | -18
O=C(COc1ccc(Cl)cc1Cl)Nc1ccccc1NS(=O)(=O)c1cccs1 | 6 | -12 | -11 | 19 | 52* | 0
COc1ccc(C)cc1NC(=O)c1nn(-c2ccccc2)cc1OC | -5 | -19 | 17 | -17 | 48* | 30
O=C(O)CNc1nc(Cl)ccc1[N+](=O)[O-] | 2 | -12 | -10 | -1 | 64* | 3
CCNc1nc(NCC)nc(C(=O)OCCO)n1 | 3 | 0 | -5 | 0 | 17 | -33
CCOc1ccc(CCNC(=O)CS(=O)Cc2nc(-c3ccc(OC)cc3)oc2C)cc1OCC (stereo not given) | -1 | -17 | 3 | -24 | 50* | -1
CC(C)(C)c1ccc(S(=O)(=O)Nc2ccc(Cc3ccncc3)cc2)cc1 | 46* | 9 | -3 | 4 | 4 | 39
C#CCSc1nnc(-c2ccc([N+](=O)[O-])cc2)o1 | 2 | -5 | -3 | -3 | 51* | 13
SMILES | TAAR1 agonist | GPR7 antag | OX1R antag-1 | CHO parental Ca | OX1R antag-2 | TAAR1 antagonist
O=C(NCc1ccccc1)[C@H]1CCCN1C(=O)[C@H]1CCCN1C(=O)c1ccc(OC(F)(F)F)cc1 | -1 | · | · | · | · | -2
O=C(CCS(=O)(=O)c1ccccc1)Nc1cccc(-c2nc3ccccc3s2)c1 | 19 | 1 | 6 | -5 | 55* | 60*
COc1ccc2nc(-c3ccc(CN4CCC5(CC4)CNc4ccccc45)cc3)c(-c3ccccc3)nc2c1 | 0 | · | · | · | · | 0
O=C(Cc1c(Cl)cccc1Cl)OCC(=O)N1CCc2ccccc2C1 | 2 | 15 | -19 | -24 | 14 | -8
C[C@H]1COc2cc(N3CCCC3)ccc2S(=O)(=O)N1 | 0 | · | · | · | · | -2
O=C1CNC(=O)c2cc(Cl)ccc2N1 | 1 | · | · | · | · | -19
O=C(CCN1CCN(Cc2ccccc2)CC1)Nc1ccc(OCc2ccccc2)cc1 | 19 | 11 | 13 | 36* | 16 | -8
CC1(C)CC(=O)C=C(c2n[nH]nc2C2=CCCCC2)C1 | -2 | · | · | · | · | 8
C=CCN=C1NC(c2cccc(Cl)c2)C(C(=O)OC)=C(C)N1Cc1ccc(C(F)(F)F)cc1 (stereo not given) | 28 | · | · | · | · | 45
c1csc(CNc2ccn3nc(-c4ccc(OCCN5CCOCC5)cc4)cc3n2)c1 | 29 | · | · | · | · | 33
CCN(C[C@H]1N[C@@](CC)(C(=O)OC)[C@H]2C(=O)N(Cc3ccccc3)C(=O)[C@@H]12)C(C)=O | 3 | · | -11 | 0 | 8 | 13
COc1ccc(Cl)cc1NS(=O)(=O)c1c(C)[nH]c(C)c1C(=O)N1CCCCC1 | 5 | -2 | 12 | -26 | 49* | -11
COc1cccc(NC(=O)c2cc(=O)c3ccccc3o2)c1 | 3 | 10 | -23 | -8 | 7 | 4
CC(=O)O[C@H]1[C@@H](O)[C@H](O)[C@H](Oc2c(O)c(C)c3c4c2[C@@H](C)CC[C@@H]4[C@@H](C)C[C@@H]3C=C(C)C)O[C@H]1C | 0 | · | · | · | · | -2
Cc1ccccc1Nc1nc(N)nc(CSc2nc3ccccc3s2)n1 | 1 | -9 | 2 | -34 | 67* | -1
CCN1CCN(C2=C(NS(=O)(=O)c3ccccc3)C(=O)c3ccccc3C2=O)CC1 | 0 | -12 | -4 | -16 | 74* | -9
Cc1ccc(CNC(=O)c2cc3c(C)nc4ccccc4c3o2)cc1 | 0 | -14 | -22 | 24 | 57* | 28
CCn1c(CSc2nc3ccccc3s2)nc2ccccc21 | 20 | -5 | 79* | 55* | 100* | 38
COc1ccc(-c2nc3ccc([N+](=O)[O-])cc3[nH]2)cc1 | 15 | 11 | -9 | 0 | 19 | -22
CCOC(=O)c1nn(-c2ccc(C)c(C)c2)c(=O)c(C#N)c1C | 2 | -4 | -30 | -18 | 44* | -24
